The EternaBench riboswitch data

Test system: MS2 coat protein
Assay: apparent Kd, MS2 coat protein; higher = weaker binding; RNA-MaP array; theophylline 2 mM where present
Procedure, shortened: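 Green signal from SNAP-549-labelled MS2 coat protein was normalised to red-channel RNA signal and to the median Fmax of control clusters. The protein was titrated from 0.7 or 1.5 nM, doubling to 3 µM, without and then with constant ligand, over designs transcribed by stalled E. coli RNA polymerase on Illumina sequencing-chip clusters, in 100 mM Tris-HCl pH 7.5, 80 mM KCl, 4 mM MgCl2, BSA, DTT, yeast tRNA and Tween-20. The apparent Kd is the median of filtered per-cluster binding-curve fits.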

[1] = designed as: ON switch for theophylline, no ligand
[2] = ligand present: theophylline, designed as: ON switch for theophylline
[3] = designed as: OFF switch for theophylline, no ligand
[4] = ligand present: theophylline, designed as: OFF switch for theophylline

Sequence | apparent Kd [1] [µM] | apparent Kd [2] [µM] | apparent Kd [3] [µM] | apparent Kd [4] [µM]
UACAUGAGGAUCACCCAUGUAAGGUGAGAUACCAGUGAUAUGCUACACCCUUGGCAGCUCACGGCUGACUAUCAGCACACAUGUA | 0.027 | 0.0163 |  | 
CUCGGGUUAUCAGAUACCAGACUAAAAUUUACAUGAGGAUCACCCAUGUAAUGGGUGAUAGUCCCUUGGCAGCUGUUAUGUUUAA |  |  | 0.0623 | 0.119
AUCUUGUACCGUAAUACUUUACGUUGGGAUACCAGCAUGGACCCAUGCCCUUGGCAGCUUUACAUGAGGAUCACCCAUGUUGUAG | 0.0366 | 0.0325 |  | 
UGAUCCUACAGAGAUACCAGUGCCGCUAGAUAACUAUGCACAUGAGGAUCACCCAUGUAACACCCUUGGCAGCUCAACUAAAGGG | 0.0922 | 0.115 |  | 
UAUAUAUAUAUUGAUACCAGCAGAGAAAACGUUUAUCCUAACAUGAGGAUCACCCAUGUAUGCCCUUGGCAGCGAUAUAUAUAUA |  |  | 0.0245 | 0.0325
GGUGGCGUGACGGAUACCAGCCACCACCGAUAGACCACAUGAGGAUCACCCAUGUUGGGUGGCCCUUGGCAGCUGUCGUGCGGCG | 0.23 | 0.0567 |  | 
AUAUGAAAGAGUGAUACCAGACUACAUGAGGAUCACCCAUGUGACAUUUAAAUAUCAUUUGUCCCUUGGCAGCACAUUAAGUACA |  |  | 0.0388 | 0.0449
AGCCCUGUACUAGAUACCAGCUACAUGAGGAUCACCCAUGUGCGUCAAGACUGACUGUGUAGCCCUUGGCAGCUGCUCGCAUGUA |  |  | 0.0221 | 0.0322
GUCAGUUCUCAUGAUACCAGACCUGCCUCGGACAUGAGGAUCACCCAUGUACCCAAGCGAGUCCCUUGGCAGCAUGUGGCUUAAA | 0.0192 | 0.0109 |  | 
UCGUGUAUAUCGGAUACCAGUGAGAACGAUACAUGAGGAUCACCCAUGUGAGUUGAUGUACACCCUUGGCAGCUGUAUAUAUCUA | 0.025 | 0.0163 |  | 
GUUACAUGGCAAGCAUGUAUAUGGAUAGAUACCAGUUGAUAUUAAGACCCUUGGCAGCUGAGUACAUGAGGAUCACCCAUGUAAG |  |  | 0.0425 | 0.0908
AAACGUUGCUGCGAUACCAGACAUGAGGAUCACCCAUGUACCAAGGUACGAAAAUAACAUGUCCCUUGGCAGCGCAGCAACGAAA |  |  | 0.0132 | 0.336
AAACAUUGCUGCGAUACCAGACAUGAGGAUCACCCAUGUACCAAGAAAACGUACAUAAAUGUCCCUUGGCAGCGCAGCAAUGAAA |  |  | 0.498 | 1.29
GCACGACAUGAGGAUCACCCAUGUGCAGAUACCAGUAAUGUAUGUUACCCUUGGCAGCUGAGUAGGUCUGGAGGGCUAUAGGUAA | 0.0134 | 0.0171 |  | 
AGAAUAACACAUGAGGAUCACCCAUGUGAUACCAGCUAGGAAACUAGCCCUUGGCAGCACAUAAUCCUCAUGAGCUGCCAUAAUA |  |  | 0.0128 | 0.0214
GCACUACAUGAGGAUCACCCAUGUGCAGAUACCAGAGGUGUAUGCCUCCCUUGGCAGCUGCGUCGCUCUGGAAACUUAUUGGUUU | 0.0185 | 0.0227 |  | 
GGUCUCUGGAGCGAUACCAGCUUGAGUGUACUGGCCAGGUACAUGAGGAUCACCCAUGUAAGCCCUUGGCAGCGCUGCAGAGACC |  |  | 0.0101 | 0.0291
AGGAACAUGAGGAUCACCCAUGUAAGCGAUACCAGUGAUAUGUUGCGCCCUUGGCAGCGCAAGUGUGUGUGAAAGAUGUAAGAUU |  |  | 0.0165 | 0.0334
AUUAAUAGUUGUGAUACCAGACGAACAUGAGGAUCACCCAUGUAACUUUUAGGUGUUGUAGUCCCUUGGCAGCACUAUGUAGUUA | 0.04 | 0.0337 |  | 
UGAUCCUACAGAGAUACCAGUGCCACUGAGUGACCAGACACAUGAGGAUCACCCAUGUAACACCCUUGGCAGCUCAACUAAAGGG | 0.0222 | 0.0803 |  | 
AUUAAUUGUCGUGAUACCAGACUUACAUGAGGAUCACCCAUGUUACUUAAGAUUUUUGUUGUCCCUUGGCAGCACUUUUUAAUUA |  |  | 0.0241 | 0.0189
UGAUCCUAGACUGAUACCAGUCAUGAGUACAUGAGGAUCACCCAUGUCCAGGGACUCAAUGACCCUUGGCAGCAGAACCUAGUUC | 0.193 | 0.147 |  | 
AAACAUGACAUGGAUACCAGACACAUGAGGAUCACCCAUGUUGAGGAUCACCCAUGUCCCGUCCCUUGGCAGCCAGCAUGAGGAU |  |  | 0.00949 | 0.0102
